Here are results for twelve compounds from paper PMC3920459 (The Journal of organic chemistry, 2013).

The test system of data set [1] is U-937, lymphoma. Briefly: IC50 determination for non-adherent cells using MTS, U-937. As to conditions: for IC50: read-out: IC50 U-937, MTS. The class given is cell-based, human.
The test system of data set [2] is HeLa, cervical carcinoma. The data set can be described thus: IC50 determination for adherent cells using SRB, HeLa. It is filed as cell-based, human. As to conditions: read-out: IC50 HeLa, 48-hour exposure.
The subject of data set [3] is A549, non-small cell lung carcinoma. The data set can be described thus: IC50 determination for adherent cells using SRB, A549. The class given is cell-based, human. As to conditions: read-out: IC50 A549, 48-hour exposure.
For data set [4], the system named is BT549, breast carcinoma. The data set can be described thus: IC50 determination for adherent cells using SRB, BT549. It is filed as cell-based, human. As to conditions: for IC50: read-out: IC50 BT549, SRB.
Data set [5] relates to IMR90, immortalized lung fibroblasts. The data set can be described thus: IC50 determination for adherent cells using SRB, IMR90. It is filed as cell-based, human. Particulars: read-out: IC50 IMR90, 48-hour exposure, immortalized normal cell line.
Data set [6] relates to human cell lines U-937, HeLa, A549, BT549, IMR90. Briefly: 48-hour cell death panel. Particulars: for activity against the cell lines of Table 3 (in words): 48-hour exposure, concentrations up to 10 μM. It is filed as cell-based. In short, it runs like this:
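Adherent lines seeded at 5,000 (HeLa) or 2,000 (A549, BT549, IMR90) cells/well and attached 2–3 h, in RPMI-1640 or, for IMR90, EMEM, each with 10% FBS. Test compound at 1 nM–10 μM on a half-log scale, in triplicate with 1% DMSO final, for 48 h continuous at 37 °C and 5% CO2. Cells fixed in cold 10% TCA and stained with SRB; dye read at 510 nm. IC50 from ≥3 independent experiments.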

For data set [7], the system named is CEM, acute lymphoblastic leukemia. Briefly: IC50 determination using MTS, CEM. Particulars: read-out: IC50 CEM, 48-hour. It is filed as cell-based, human.
For data set [8], the system named is Jurkat, acute T-cell leukemia. Briefly: IC50 determination using MTS, Jurkat. The class given is cell-based, human. As to conditions: read-out: IC50 Jurkat, 48-hour.
Data set [9] has as its system Daudi, Burkitt’s lymphoma. Briefly: IC50 determination using MTS, Daudi. It is filed as cell-based, human. Particulars: read-out: IC50 Daudi, 48-hour.
Data set [10] concerns HL-60, acute promyelocytic leukemia. Briefly: IC50 determination using MTS, HL-60. The class given is cell-based, human. As to conditions: read-out: IC50 HL-60, 48-hour.
Data set [11] relates to CA46, Burkitt’s lymphoma. Briefly: IC50 determination using MTS, CA46. The class given is cell-based, human. As to conditions: read-out: IC50 CA46, 48-hour.
In data set [12] the test system is human erythrocytes. The data set can be described thus: Hemolysis assay using human erythrocytes. It is filed as cell-based.
For data set [13], the system named is U-937 cells. Briefly: Western blot analysis of procaspase-3 and PARP-1 cleavage. It is filed as cell-based, human. As to conditions: 24 hours; 2×, 4×, 6× the 48-hour IC50. A general note: Immunoblotting shows a protein as a band on a membrane.
For data set [14], the system named is U-937 cells. Briefly: Apoptosis with Annexin V-FITC and propidium iodide. It is filed as cell-based, human. Particulars: 21 hours; 4× and 6× the 48-hour IC50.
Data set [15] relates to U-937 cells. The data set can be described thus: Cell cycle arrest in thymidine-synchronized cells. The class given is cell-based, human. Particulars: synchronized U-937 cells, 16 hours.
Data set [16] concerns tubulin dynamics in HeLa cells. The data set can be described thus: Tubulin confocal microscopy. Particulars: 16 hours. The class given is cell-based, human.
The subject of data set [17] is glycogen synthase kinase-3β. Particulars: cited from earlier work.
Data set [18] concerns cells. Particulars: cited from earlier work.
Data set [19] relates to multiple tumor cell lines. As to conditions: cited from earlier work.
The conditions of data set [20]: mice, in vivo; cited from earlier work.
The subject of data set [21] is anthropods. Particulars: cited from earlier work.

By IC50 is commonly meant the concentration that gives 50% inhibition.

“Also recorded” adds a separate entry of the source.

As for `COC1NC(=O)c2ccc(Br)n2C1Cc1c[nH]c(=O)n1C` (single isomer, unassigned; (+)) [(+)-39, (+)-O-methyl-pre-agelastatin A], the IC50 in data set [1] (48-hour exposure), in data set [2], in data set [3], in [4] (48-hour exposure) and in data set [5] was above 10 µM each time. Further, in [6], the “activity against the cell lines of Table 3 (in words)” value (shortened to “activity against the cell lines”) is recorded as “none”.

`COC1NC(=O)c2ccc(Br)n2C1Cc1c[nH]c(=O)[nH]1` (single isomer, unassigned; (+)) [(+)-53, (+)-O-methyl-pre-agelastatin D]: the IC50 in [1] (48-hour exposure), in [2], in data set [3], in data set [4] (48-hour exposure) and in [5] was above 10 µM throughout. Moreover, in data set [6], the “activity against the cell lines” value is recorded as “none”.

For `CN1C(=O)N[C@H]2[C@@H]3NC(=O)c4ccc(Br)n4[C@@H]3C[C@]21O` [(−)-1, (−)-agelastatin A], the “enhanced activity in U-937 relative to the other cell lines” value in data set [1] (48-hour IC50 comparison) was 20 ×. For the same compound, the concentration for half-maximal inhibition (IC50) was determined as 0.067 ± 0.003 µM in data set [1] (48-hour exposure); 0.708 ± 0.09 µM in [2]; 1.05 ± 0.14 µM in data set [3]; 0.278 ± 0.076 µM in [4] (48-hour exposure); 1.11 ± 0.35 µM in [5]; 0.02 ± 0.002 µM in data set [7]. For the same compound, the half-maximal inhibitory concentration (IC50) in data set [8] is 0.074 ± 0.007 µM; in [9], 0.02 ± 0.003 µM; in [10], 0.138 ± 0.066 µM; in data set [11], 0.187 ± 0.071 µM. The “enhanced activity in BT549 relative to the other cell lines” value in data set [4] (48-hour IC50 comparison) was 4 ×. The “concentration without effect on normal red blood cells” value in [12] (hemolysis after 2 h) is above 333 µM. The “hemolytic activity (nonspecific hemolysis of red blood cells)” value in data set [12] (tested at 333 μM, 2 h) is “none”. In data set [13], the “activation of procaspase-3 to caspase-3 and cleavage of PARP-1” value was “induced dose-dependent activation of procaspase-3 to active caspase-3, and cleavage of PARP-1”. The “phosphatidylserine exposure / PI inclusion (apoptosis)” value in data set [14] is listed as “induced dose-dependent apoptosis”. Further, the figures for the cell cycle arrest entry in data set [15] and in data set [18] were “dose-dependent G2/M cell cycle arrest” and “arrest in the G2/M-phase of the cell cycle”, respectively. Moreover, the “tubulin fluorescence (tubulin dynamics within cells)” value (“tubulin fluorescence” below) in [16] is “no change in tubulin fluorescence”. Further, the “activity against the cell lines” value in [6] is recorded as “highest potency in all cell lines tested”. The “inhibition of glycogen synthase kinase-3β” value in data set [17] is “moderately inhibits”. The “anti-neoplastic activity against multiple tumor cell lines” value in data set [19] is “modest anti-neoplastic activity”. In [20], the “penetration into CNS compartments” value is recorded as “able to penetrate into CNS compartments”. Moreover, in data set [21], the toxicity towards anthropods entry is on record as “exhibits toxicity”.

Take `CN1C(=O)N[C@@]2(O)[C@@H]3NC(=O)c4ccc(Br)n4[C@@H]3C[C@@]12O` [(−)-3, (−)-agelastatin C]: the 50% inhibitory concentration (IC50) is above 10 µM in [1] (48-hour exposure); above 10 µM in [2]; above 10 µM in data set [3]; above 10 µM in data set [4] (48-hour exposure); above 10 µM in data set [5]; 2.1 ± 1.3 µM in data set [7]. Also, the IC50 in [8] was 5.31 ± 0.35 µM; in [9], 7.2 ± 2.9 µM; in [10] it was above 10 µM; in [11], above 10 µM. The “activity against the cell lines” value in [6] is reported as “no activity; also recorded: completely abolishes activity”.

For the compound `O=C1N[C@H]2[C@@H]3NC(=O)c4ccc(Br)n4[C@@H]3C[C@@]2(O)N1` [(−)-4, (−)-agelastatin D], in data set [1] (48-hour exposure), the “activity against U-937 cells (in words)” value is “reasonable activity”. Besides, the IC50 amounted to 0.24 ± 0.033 µM in data set [1] (48-hour exposure); 1 ± 0.2 µM in data set [2]; 0.92 ± 0.16 µM in [3]; 0.631 ± 0.082 µM in [4] (48-hour exposure); 2.75 ± 0.6 µM in data set [5]; 0.074 ± 0.025 µM in data set [7]. Moreover, the IC50 turned out to be 0.21 ± 0.063 µM in [8], 0.202 ± 0.015 µM in [9], 0.54 ± 0.12 µM in data set [10] and 0.46 ± 0.24 µM in data set [11]. The “activity against BT549 cells (in words)” value in [4] (48-hour exposure) is “modest activity”. Besides, in data set [13], the “activation of procaspase-3 to caspase-3 and cleavage of PARP-1” value is “induced dose-dependent activation of procaspase-3 to active caspase-3, and cleavage of PARP-1”. In addition, in data set [14], the “phosphatidylserine exposure / PI inclusion (apoptosis)” value is given as “induced dose-dependent apoptosis”. Moreover, the cell cycle arrest result in data set [15] is recorded as “dose-dependent G2/M cell cycle arrest”. Further, the “tubulin fluorescence” value in [16] is on record as “no change in tubulin fluorescence”.

For the compound `CO[C@@]12C[C@@H]3[C@@H](NC(=O)c4ccc(Br)n43)[C@@H]1NC(=O)N2C` [(−)-5, (−)-agelastatin E], the IC50 in data set [1] (48-hour exposure) is 2.56 ± 0.13 µM; in [2], 8.6 ± 0.81 µM; in data set [3], above 10 µM; in data set [4] (48-hour exposure) it was 6.9 ± 2.5 µM; in data set [5], above 10 µM; in [7], 0.83 ± 0.37 µM. For the same compound, the IC50 in data set [8] amounted to 1.5 ± 0.33 µM; in [9], 1.41 ± 0.53 µM; in [10], 4.6 ± 3.6 µM; in [11], 2.45 ± 0.95 µM. In [6], the “activity against the cell lines” value is recorded as “weak activity”. Moreover, the “reduction in anticancer potency relative to (−)-agelastatin A (1)” value in [6] (comparison of 48-hour IC50 values) is above 10 fold.

Regarding `O=C1N[C@H]2[C@@H]3NC(=O)c4cc(Br)c(Br)n4[C@@H]3C[C@@]2(O)N1` [(−)-6, (−)-agelastatin F], the IC50 in [1] (48-hour exposure), in data set [2], in [3], in [4] (48-hour exposure), in [5] and in [7] was above 10 µM in each case. For the same compound, the half-inhibitory concentration (IC50) in data set [8], in data set [9], in data set [10] and in data set [11] was above 10 µM each time. In addition, the “activity against the cell lines” value in data set [6] is “no activity”.

On to `CC(=O)O[C@H]1C(=O)[C@@]2(C)[C@H]([C@H](OC(=O)c3ccccc3)[C@]3(O)C[C@H](OC(=O)[C@H](O)[C@@H](NC(=O)c4ccccc4)c4ccccc4)C(C)=C1C3(C)C)[C@]1(OC(C)=O)CO[C@@H]1C[C@@H]2O` [Taxol, reference compound], for which the “tubulin fluorescence” value in data set [16] is “heightened”.

As for “(−)-O-methyl-di-epi-agelastatin A [(−)-50]”, the IC50 in [1] (48-hour exposure), in [2], in data set [3], in data set [4] (48-hour exposure) and in data set [5] was above 10 µM throughout. Further, the “activity against the cell lines” value in data set [6] is reported as “none”.

As to (−)-agelastatin B [(−)-2], the half-maximal inhibitory concentration (IC50) in [1] (48-hour exposure) was 1.06 ± 0.16 µM; in data set [2], 4.8 ± 1.2 µM; in [3], above 10 µM; in data set [4] (48-hour exposure), 4.8 ± 1.1 µM; in [5] it was above 10 µM; in data set [7], 0.29 ± 0.2 µM. Further, the half-maximal inhibitory concentration (IC50) amounted to 0.75 ± 0.44 µM in [8], 0.46 ± 0.28 µM in [9], 2.4 ± 1 µM in data set [10] and 1.07 ± 0.42 µM in [11]. Besides, the “activity against the cell lines” value in data set [6] is “weak activity”.

For (−)-dehydroagelastatin A [(−)-51], the concentration for half-maximal inhibition (IC50) in data set [1] (48-hour exposure), in data set [2], in [3], in data set [4] (48-hour exposure) and in [5] was above 10 µM throughout. Moreover, the “activity against the cell lines” value in data set [6] is “none”.

Regarding (−)-di-epi-agelastatin C [(−)-52], the IC50 in [1] (48-hour exposure), in [2], in data set [3], in [4] (48-hour exposure) and in data set [5] was above 10 µM each time. Further, the “activity against the cell lines” value in [6] is recorded as “none”.
